Experimental data as given in PMC5289284 (Journal of medicinal chemistry, 2016).

Columns and labels:
PI3Kγ = PI3Kγ (Homo sapiens, UniProt P48736); experiment: PI3Kγ lipid kinase membrane capture assay; format: biochemical; settings: for fold selective over PI3Kγ: PI4KIIIβ versus PI3Kγ; for potency for PI3Kγ compared with compound 1: relative to compound 1, Fig. 2A
Procedure, shortened: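 Radiometric membrane-capture assay. For PI3Kγ, 5nM enzyme was preincubated 15 min with test compound, then cold ATP plus γ32P-ATP was added for 15 min. PI3Kγ final conditions: 50mM HEPES pH 7.5, 100mM NaCl, 0.03% CHAPS, 10mM MgCl2, 80µM PIP2, 10µM ATP, 1uCi. PI4KIIIβ ran 30 min with 2.5nM enzyme, 100µM PI, Bis-Tris Propane pH 7.5, Triton X-100, 10µM ATP, 1uCi. Both used 2% DMSO final.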

PI4KIIIβ = PI4KIIIβ (Homo sapiens, UniProt Q9UBF8); experiment: PI4KIIIβ lipid kinase membrane capture assay; format: biochemical; settings: for potency for PI4KIIIβ compared with compound 1: relative to compound 1, Fig. 2A
PI4KIIIβ, sequence (Q9UBF8 whole entry): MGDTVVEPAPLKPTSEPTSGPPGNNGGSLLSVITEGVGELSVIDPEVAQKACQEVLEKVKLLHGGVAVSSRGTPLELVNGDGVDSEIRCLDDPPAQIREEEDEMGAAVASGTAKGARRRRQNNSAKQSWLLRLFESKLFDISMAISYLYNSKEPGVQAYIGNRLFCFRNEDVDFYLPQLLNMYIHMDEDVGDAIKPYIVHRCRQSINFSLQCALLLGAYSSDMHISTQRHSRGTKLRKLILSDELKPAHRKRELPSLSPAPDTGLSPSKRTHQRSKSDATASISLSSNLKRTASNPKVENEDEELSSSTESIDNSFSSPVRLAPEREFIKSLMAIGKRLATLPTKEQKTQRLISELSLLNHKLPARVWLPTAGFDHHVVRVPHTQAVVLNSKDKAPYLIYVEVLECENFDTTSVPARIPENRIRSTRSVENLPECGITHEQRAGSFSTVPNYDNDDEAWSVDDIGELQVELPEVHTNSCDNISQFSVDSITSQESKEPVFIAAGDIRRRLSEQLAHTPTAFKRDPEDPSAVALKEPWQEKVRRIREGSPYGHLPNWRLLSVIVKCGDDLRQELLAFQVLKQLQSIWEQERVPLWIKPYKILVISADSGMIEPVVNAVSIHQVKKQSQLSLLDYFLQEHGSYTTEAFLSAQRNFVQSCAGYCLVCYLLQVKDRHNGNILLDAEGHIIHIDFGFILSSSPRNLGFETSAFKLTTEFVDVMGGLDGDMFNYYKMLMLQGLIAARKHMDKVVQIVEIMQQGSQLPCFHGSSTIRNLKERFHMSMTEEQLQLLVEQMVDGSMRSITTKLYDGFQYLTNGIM
Procedure, shortened: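 Recombinant PI4KIIIβ with a phosphoinositide substrate and γ32P-ATP in a membrane-capture format. Test compound diluted into 10% DMSO and kinase assay buffer. After the reaction, a 4 µL aliquot was spotted on 0.2 µm nitrocellulose, dried 5 min under a heat lamp, then washed once for 30 s and 6×5 min in 1M NaCl/1% phosphoric acid.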

[1] = tested on: HCVcc genotype 2a reporter virus J6/JFH1-GLuc in Huh 7.5 cells; experiment: HCV2a antiviral assay; format: cell-based, Hepatitis C virus; settings: Huh 7.5 cells stably infected with J6/JFH1-GLuc, three days incubation
PI3Kδ = PI3Kδ (Homo sapiens, UniProt O00329); experiment: PI3Kδ lipid kinase membrane capture assay; format: biochemical; settings: for fold selective over PI3Kδ: PI4KIIIβ versus PI3Kδ; for potency for PI3Kδ compared with compound 1: relative to compound 1, Fig. 2A
PI3Kδ, sequence (O00329 whole entry): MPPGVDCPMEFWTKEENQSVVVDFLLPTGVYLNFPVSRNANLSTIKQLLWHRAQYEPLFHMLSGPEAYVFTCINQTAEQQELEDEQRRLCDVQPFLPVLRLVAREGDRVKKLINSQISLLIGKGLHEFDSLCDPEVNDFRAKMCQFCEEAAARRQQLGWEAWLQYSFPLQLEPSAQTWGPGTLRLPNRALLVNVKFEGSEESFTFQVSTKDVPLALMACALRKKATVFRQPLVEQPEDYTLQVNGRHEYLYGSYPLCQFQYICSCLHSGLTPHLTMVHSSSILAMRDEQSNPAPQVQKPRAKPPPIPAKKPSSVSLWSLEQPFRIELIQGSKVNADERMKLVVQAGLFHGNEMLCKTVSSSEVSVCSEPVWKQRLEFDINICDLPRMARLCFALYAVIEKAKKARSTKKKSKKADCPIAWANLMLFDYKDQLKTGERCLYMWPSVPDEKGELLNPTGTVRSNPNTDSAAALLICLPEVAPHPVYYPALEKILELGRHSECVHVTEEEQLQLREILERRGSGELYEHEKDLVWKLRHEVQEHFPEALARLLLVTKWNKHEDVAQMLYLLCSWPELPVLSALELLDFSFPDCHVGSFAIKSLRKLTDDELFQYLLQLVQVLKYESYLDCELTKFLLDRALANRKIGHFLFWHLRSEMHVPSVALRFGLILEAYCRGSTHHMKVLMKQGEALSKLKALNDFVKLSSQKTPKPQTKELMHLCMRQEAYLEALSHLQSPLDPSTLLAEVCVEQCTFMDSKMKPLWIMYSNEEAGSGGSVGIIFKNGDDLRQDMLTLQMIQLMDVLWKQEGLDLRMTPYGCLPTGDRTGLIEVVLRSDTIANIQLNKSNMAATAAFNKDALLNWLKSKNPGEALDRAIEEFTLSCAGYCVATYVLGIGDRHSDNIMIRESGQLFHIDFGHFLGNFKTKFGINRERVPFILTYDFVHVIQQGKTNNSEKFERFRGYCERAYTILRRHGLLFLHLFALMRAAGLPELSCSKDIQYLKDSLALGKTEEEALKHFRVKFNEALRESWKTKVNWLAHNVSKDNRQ
PI3Kδ, sequence (P27986 whole entry partner): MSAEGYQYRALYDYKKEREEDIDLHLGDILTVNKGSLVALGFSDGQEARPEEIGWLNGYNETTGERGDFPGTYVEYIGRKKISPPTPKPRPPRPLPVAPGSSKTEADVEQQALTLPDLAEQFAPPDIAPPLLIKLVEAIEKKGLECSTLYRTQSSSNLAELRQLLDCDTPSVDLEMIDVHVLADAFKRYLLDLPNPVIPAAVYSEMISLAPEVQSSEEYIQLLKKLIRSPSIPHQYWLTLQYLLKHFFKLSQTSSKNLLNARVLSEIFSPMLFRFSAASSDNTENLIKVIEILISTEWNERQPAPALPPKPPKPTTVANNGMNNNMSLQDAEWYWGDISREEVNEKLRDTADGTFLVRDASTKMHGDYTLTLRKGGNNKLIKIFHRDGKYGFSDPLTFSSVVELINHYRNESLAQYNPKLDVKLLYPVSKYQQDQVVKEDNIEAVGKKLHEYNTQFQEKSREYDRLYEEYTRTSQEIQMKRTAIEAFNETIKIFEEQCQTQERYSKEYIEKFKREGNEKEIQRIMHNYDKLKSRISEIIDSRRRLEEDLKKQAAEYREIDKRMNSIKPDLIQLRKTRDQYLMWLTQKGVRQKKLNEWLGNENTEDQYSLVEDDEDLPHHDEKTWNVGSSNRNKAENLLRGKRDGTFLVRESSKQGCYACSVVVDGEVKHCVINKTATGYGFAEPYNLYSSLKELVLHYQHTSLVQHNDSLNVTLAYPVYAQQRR

vps34 = vps34 (Homo sapiens, UniProt Q8NEB9); experiment: vps34 lipid kinase membrane capture assay; format: biochemical; settings: for inhibition of vps34: concentrations up to 20 µM, MnCl2; for potency for vps34 compared with compound 1: relative to compound 1, Fig. 2A
vps34, sequence (Q8NEB9 whole entry): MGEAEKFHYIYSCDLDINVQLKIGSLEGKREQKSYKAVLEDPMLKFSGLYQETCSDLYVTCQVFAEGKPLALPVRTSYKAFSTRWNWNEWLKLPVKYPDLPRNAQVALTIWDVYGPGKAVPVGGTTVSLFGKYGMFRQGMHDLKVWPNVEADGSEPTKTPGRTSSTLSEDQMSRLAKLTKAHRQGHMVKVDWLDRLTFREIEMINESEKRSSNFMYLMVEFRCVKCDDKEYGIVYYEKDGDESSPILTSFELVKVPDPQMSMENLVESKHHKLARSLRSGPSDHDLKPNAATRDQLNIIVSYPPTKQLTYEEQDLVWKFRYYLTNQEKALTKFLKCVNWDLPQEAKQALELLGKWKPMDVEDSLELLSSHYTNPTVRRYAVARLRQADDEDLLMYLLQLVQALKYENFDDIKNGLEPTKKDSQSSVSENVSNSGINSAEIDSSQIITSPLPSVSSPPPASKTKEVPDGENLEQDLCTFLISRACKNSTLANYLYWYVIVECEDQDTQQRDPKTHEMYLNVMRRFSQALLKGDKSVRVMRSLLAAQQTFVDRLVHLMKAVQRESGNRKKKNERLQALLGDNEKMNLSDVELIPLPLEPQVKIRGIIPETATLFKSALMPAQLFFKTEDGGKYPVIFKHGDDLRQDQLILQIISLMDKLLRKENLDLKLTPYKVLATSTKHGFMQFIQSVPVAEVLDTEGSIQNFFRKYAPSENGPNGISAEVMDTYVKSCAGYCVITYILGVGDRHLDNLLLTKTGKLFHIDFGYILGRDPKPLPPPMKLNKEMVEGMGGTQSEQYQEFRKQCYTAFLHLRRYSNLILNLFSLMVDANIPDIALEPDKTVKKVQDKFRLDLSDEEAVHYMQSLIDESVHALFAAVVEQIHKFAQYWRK
Procedure, shortened: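 Recombinant vps34 (10nM) was preincubated 15 min with test compound diluted in 10% DMSO/kinase buffer. Cold ATP plus γ32P-ATP (final 10µM ATP, 2.5uCi) was added and the reaction ran 1 hour. Final buffer: 50mM HEPES pH 7.5, 0.1% CHAPS, 2mM MnCl2, 1mM EGTA, 2mM DTT, 100µM PI, 500ng/µL BSA, 2% DMSO. Product was spotted on nitrocellulose and washed in 1M NaCl/1% phosphoric acid.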

PI3Kγ, sequence (P48736 whole entry): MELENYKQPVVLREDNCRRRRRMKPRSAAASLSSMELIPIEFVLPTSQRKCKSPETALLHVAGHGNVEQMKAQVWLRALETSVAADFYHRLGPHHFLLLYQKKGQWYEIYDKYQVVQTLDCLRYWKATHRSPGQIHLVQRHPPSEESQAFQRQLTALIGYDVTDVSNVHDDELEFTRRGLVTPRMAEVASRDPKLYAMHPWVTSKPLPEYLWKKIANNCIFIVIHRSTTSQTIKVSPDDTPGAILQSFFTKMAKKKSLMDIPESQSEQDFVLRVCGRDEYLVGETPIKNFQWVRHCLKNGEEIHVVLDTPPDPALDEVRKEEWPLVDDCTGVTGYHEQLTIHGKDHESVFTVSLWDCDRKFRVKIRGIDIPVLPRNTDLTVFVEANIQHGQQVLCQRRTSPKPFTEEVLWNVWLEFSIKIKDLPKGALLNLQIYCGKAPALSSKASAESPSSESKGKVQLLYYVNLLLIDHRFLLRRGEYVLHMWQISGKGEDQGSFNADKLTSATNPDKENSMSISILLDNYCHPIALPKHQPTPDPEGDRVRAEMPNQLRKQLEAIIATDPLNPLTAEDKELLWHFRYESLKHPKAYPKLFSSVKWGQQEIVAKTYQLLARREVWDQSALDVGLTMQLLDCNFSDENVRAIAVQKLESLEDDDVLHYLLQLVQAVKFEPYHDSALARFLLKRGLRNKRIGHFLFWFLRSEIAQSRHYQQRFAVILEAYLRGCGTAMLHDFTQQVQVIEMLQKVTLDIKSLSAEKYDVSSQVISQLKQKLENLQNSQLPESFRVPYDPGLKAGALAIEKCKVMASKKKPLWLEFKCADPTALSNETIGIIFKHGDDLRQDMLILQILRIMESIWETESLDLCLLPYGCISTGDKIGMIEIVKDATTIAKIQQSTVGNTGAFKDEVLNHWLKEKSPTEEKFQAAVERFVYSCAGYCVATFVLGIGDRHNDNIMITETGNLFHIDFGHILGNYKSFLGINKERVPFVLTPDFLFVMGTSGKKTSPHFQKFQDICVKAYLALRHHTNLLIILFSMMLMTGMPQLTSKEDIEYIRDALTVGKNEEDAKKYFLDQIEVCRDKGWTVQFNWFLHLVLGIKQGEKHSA

Structure (SMILES)	fold selective over PI3Kγ (PI3Kγ) [fold]	potency for PI4KIIIβ compared with compound 1 (PI4KIIIβ)	fold selective over PI3Kδ (PI3Kδ) [fold]	further results
Cc1nc(NC(=O)C(C)(C)C)sc1-c1ccc(Cl)c(S(=O)(=O)NCCO)c1 [compound 4]	> 600	–	–	–
CC(=O)Nc1nc(C)c(-c2ccc(Cl)c(S(=O)(=O)Nc3ccc(F)cc3)c2)s1 [compound 7]	–	minimal differences in both potency and specificity	–	–
COc1ccc(-c2sc(NC(=O)C3CCCC3)nc2C)cc1S(=O)(=O)Nc1ccc(O)cc1 [compound 9]	> 140	–	> 20	anti-viral activity against Hepatitis C Virus and toxicity [1]: best combination of anti-viral efficacy, and lowest toxicity; inhibition of vps34 (vps34): no inhibition
Cc1nc(NC(=O)C2CCCC2)sc1-c1ccc(Cl)c(S(=O)(=O)NCCO)c1 [compound 5]	> 90	–	–	–
CC(=O)Nc1nc(C)c(-c2ccc(Cl)c(S(=O)(=O)Nc3ccc(O)cc3)c2)s1 [compound 6]	–	large increase in potency	–	potency for PI3Kγ compared with compound 1 (PI3Kγ): large increase in potency; potency for PI3Kδ compared with compound 1 (PI3Kδ): large increase in potency; potency for vps34 compared with compound 1 (vps34): large increase in potency
COc1ccc(-c2sc(NC(=O)C(C)(C)C)nc2C)cc1S(=O)(=O)Nc1ccc(O)cc1 [compound 10]	> 1000	–	> 200	anti-viral activity against Hepatitis C Virus and toxicity [1]: best combination of anti-viral efficacy, and lowest toxicity; inhibition of vps34 (vps34): no inhibition; fold selective for PI4KIIIβ across all enzymes tested (PI4KIIIβ; panel of nine related lipid kinases): > 200 fold
CC(=O)Nc1nc(C)c(-c2ccc(Br)c(S(=O)(=O)NCCO)c2)s1 [compound 2]	–	slight increase in potency	–	potency for PI3Kγ compared with compound 1 (PI3Kγ): slight decrease in potency; potency for PI3Kδ compared with compound 1 (PI3Kδ): slight increase in potency; potency for vps34 compared with compound 1 (vps34): slight increase in potency
COc1ccc(-c2sc(NC(C)=O)nc2C)cc1S(=O)(=O)NCCO [compound 3]	> 40	increase in potency	> 40	–
